Data from paper PMC10835327 (Heliyon, 2024).

Molecular target: HSA (human serum albumin) (Homo sapiens, UniProt P02768)
Assay: intrinsic fluorescence quenching, double-logarithmic plot
Type: binding
Settings: Tris-HCl pH 7.40, 298 K, no added metal ion
Method in brief: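 HSA (1.00 × 10−4 mol L−1) titrated stepwise with test compound dissolved in DMSO. Emission spectra recorded at 300–600 nm with excitation at 292 nm and both slits at 15 nm. Spectra taken at 291, 298, 304 and 310 K. Intensities corrected for inner-filter effect. Ka and n derived from double-logarithmic fit of intensity versus quencher concentration.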

Sequence of HSA (human serum albumin) (P02768 25-609): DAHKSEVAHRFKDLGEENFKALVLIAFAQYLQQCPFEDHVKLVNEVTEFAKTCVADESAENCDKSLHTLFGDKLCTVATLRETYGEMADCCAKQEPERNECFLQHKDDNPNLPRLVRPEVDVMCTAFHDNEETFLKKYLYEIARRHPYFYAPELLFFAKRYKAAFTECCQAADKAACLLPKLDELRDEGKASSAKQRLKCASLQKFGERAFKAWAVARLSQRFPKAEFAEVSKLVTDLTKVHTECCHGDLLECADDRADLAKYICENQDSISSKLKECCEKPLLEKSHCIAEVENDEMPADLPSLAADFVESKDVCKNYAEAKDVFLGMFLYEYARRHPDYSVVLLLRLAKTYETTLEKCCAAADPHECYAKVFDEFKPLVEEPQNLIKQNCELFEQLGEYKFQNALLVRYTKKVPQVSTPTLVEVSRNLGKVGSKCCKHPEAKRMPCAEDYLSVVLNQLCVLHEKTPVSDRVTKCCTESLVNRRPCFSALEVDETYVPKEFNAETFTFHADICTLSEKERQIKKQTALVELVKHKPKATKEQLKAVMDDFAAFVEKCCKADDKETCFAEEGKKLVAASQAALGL

Row | Ka/(L.mol^-1) (n = 0.9857) | Ka/(L.mol^-1) (n = 1.0099) | Structure (SMILES)
1 | 2.5668 × 10^4 ±2.0417 L∙mol^−1 |  | COc1cc(/C=C/C(=O)O)ccc1O [FA, ferulic acid]
2 |  | 8.7256 × 10^4 ±1.1863 L∙mol^−1 | COC(=O)/C=C/c1ccc(O)c(OC)c1 [FAM, ferulic acid methyl ester]
